Experimental findings from ChEMBL document CHEMBL1156940, “Modified cap group suberoylanilide hydroxamic acid histone deacetylase inhibitor derivatives reveal improved selective antileukemic activity” (J Med Chem, 2010) are described below.

The source made the active and inactive calls. No cut-off for these calls is given here.

In one experiment the test system is SK-BR-3. The experiment can be described thus: Antiproliferative activity against human SK-BR-3 cells after 48 hrs by cell titer-glo assay. Type of experiment: functional, cell-based. Conditions: SK-BR-3, 48 h. On the technique in general: ATP-based viability assays read luminescence as a measure of living cells.
For another experiment, the system named is K562. The experiment can be described thus: Antiproliferative activity against human K562 cells after 48 hrs by cell titer-glo assay. The experiment is classed as functional, cell-based. Conditions: K562, 48 h. The method, boiled down:
(§1)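 Cells kept in RPMI-1640 with 10% FBS at 37 °C, 5% CO2. 10^4 suspension cells were plated immediately before dosing. Compounds were added at 0.1–100 µM, final 1% DMSO, with DMSO vehicle control, and incubated 48 h. CellTiter-Glo luminescence was read. EC50 is the dose reducing luminescence to 50% of untreated cultures.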

In the next experiment the test system is HT-29. The experiment can be described thus: Antiproliferative activity against human HT-29 cells after 48 hrs by cell titer-glo assay. The experiment is classed as functional, cell-based. Particulars: HT-29, 48 h.
Another experiment relates to U-937. As to the kind of experiment: Antiproliferative activity against human U937 cells after 48 hrs by cell titer-glo assay. The experiment is classed as functional, cell-based. Conditions: U-937, 48 h. The procedure, abridged:
as §1

Another experiment has as its system Jurkat. As to the kind of experiment: Antiproliferative activity against human Jurkat JA16 cells after 48 hrs by cell titer-glo assay. The experiment is classed as functional, cell-based.
Another experiment deals with HL-60. As to the kind of experiment: Antiproliferative activity against human HL60 cells after 48 hrs by cell titer-glo assay. Type of experiment: functional, cell-based. Particulars: HL-60, 48 h.
In experiment [1] the target is T1, Protein deacetylase HDAC6 (Homo sapiens) (UniProt Q9UBN7).
T1 sequence (whole entry): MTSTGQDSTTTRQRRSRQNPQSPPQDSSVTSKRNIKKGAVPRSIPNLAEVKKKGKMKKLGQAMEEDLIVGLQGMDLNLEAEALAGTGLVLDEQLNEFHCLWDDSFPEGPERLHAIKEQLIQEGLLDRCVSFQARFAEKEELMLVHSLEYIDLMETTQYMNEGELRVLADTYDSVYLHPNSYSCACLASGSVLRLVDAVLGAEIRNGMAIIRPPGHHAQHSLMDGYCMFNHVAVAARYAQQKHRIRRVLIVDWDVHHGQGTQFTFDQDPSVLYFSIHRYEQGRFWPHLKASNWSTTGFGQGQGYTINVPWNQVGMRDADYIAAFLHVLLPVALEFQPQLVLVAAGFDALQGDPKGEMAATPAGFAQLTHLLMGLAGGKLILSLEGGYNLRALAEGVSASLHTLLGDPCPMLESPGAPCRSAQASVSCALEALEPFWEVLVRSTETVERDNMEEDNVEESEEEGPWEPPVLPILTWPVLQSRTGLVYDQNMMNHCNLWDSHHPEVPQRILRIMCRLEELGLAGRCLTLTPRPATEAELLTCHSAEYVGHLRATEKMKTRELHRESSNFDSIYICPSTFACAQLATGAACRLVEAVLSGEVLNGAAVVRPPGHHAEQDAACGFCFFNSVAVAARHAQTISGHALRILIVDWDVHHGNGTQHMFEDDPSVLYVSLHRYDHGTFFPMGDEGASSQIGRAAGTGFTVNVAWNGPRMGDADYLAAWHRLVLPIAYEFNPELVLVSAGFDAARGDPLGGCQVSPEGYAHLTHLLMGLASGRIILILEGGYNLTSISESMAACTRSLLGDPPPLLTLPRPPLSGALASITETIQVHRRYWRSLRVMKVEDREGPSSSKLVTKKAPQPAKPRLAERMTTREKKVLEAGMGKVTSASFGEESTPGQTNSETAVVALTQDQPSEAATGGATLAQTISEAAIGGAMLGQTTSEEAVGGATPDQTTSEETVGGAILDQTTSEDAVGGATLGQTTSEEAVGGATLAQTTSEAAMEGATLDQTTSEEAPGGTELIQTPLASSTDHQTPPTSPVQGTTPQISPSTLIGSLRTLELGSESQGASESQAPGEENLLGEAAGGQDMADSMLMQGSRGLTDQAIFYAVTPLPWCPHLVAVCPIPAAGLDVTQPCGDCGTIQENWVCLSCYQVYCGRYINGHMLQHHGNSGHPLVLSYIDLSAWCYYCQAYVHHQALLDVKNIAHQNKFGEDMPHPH
The experiment can be described thus: Inhibition of recombinant FLAG-tagged HDAC6 assessed as [3H]acetic acid release preincubated for 30 mins measured after 2 hrs by scintillation counting. The method, boiled down:
(§2)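 FLAG-tagged HDAC1 or HDAC6 was immunopurified from stably expressing cell lines and washed in HDAC buffer (10 mM Tris-HCl pH 8.0, 10 mM NaCl, 10% glycerol). Enzyme was preincubated with inhibitor (1 µM) for 30 min at 4 °C, then given 20 000 cpm [3H]peracetylated H4 peptide for 2 h at 37 °C. The reaction was stopped with acetic acid/HCl, extracted into ethyl acetate, and released [3H]acetate counted by scintillation.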

Experiment [2] addresses Histone deacetylase 1 (Homo sapiens) (UniProt Q13547). As to the kind of experiment: Inhibition of recombinant FLAG-tagged HDAC1 assessed as [3H]acetic acid release preincubated for 30 mins measured after 2 hrs by scintillation counting. The procedure, abridged:
as §2

Sequence of Histone deacetylase 1 (Homo sapiens) (Q13547 whole entry): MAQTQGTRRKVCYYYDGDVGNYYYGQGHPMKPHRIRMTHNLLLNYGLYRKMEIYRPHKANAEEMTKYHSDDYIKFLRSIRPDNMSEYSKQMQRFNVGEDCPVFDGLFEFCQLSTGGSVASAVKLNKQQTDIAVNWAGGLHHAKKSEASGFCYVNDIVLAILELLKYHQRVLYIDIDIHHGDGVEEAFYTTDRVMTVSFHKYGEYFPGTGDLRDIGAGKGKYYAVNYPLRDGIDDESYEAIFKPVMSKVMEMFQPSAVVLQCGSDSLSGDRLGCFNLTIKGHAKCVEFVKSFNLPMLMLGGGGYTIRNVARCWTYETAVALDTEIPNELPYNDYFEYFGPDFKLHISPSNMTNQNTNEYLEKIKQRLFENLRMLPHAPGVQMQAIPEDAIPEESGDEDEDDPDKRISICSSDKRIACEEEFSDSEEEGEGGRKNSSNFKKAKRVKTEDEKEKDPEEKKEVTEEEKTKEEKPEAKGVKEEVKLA

For the compound `O=C(O)CCCCCCC(=O)NO`, the EC50 in the experiment with SK-BR-3, in the experiment on K562, with HT-29, with U-937, in the experiment on Jurkat and with HL-60 was > 100 µM throughout.
For the compound `O=C(CCCCCCC(=O)Nc1cccc(Cl)c1)NO`, the outcome in experiment [1] and in experiment [2] was Active. Also, the half-maximal effective concentration (EC50) in the experiment with SK-BR-3 turned out to be 2 µM; with K562, 3.5 µM; with HT-29, 1 µM; in the experiment with U-937 it was 0.35 µM; in the experiment with Jurkat it was 0.58 µM; in the experiment with HL-60, 2.1 µM.
Turning to `O=C(CCCCCCC(=O)Nc1ccccc1-c1ccccc1)NO`, the results for the EC50 with SK-BR-3, in the experiment with HT-29 and with U-937 were 73.5 µM, 27 µM and 14 µM, respectively.
Turning to `O=C(CCCCCCC(=O)Nc1ccc(F)cc1)NO`, the result in experiment [1] and in experiment [2] was Active. Further, the values for the EC50 in the experiment with SK-BR-3, in the experiment on HT-29 and in the experiment with U-937 were 3 µM, 4.2 µM and 1.8 µM, respectively.
Regarding `O=C(CCCCCCC(=O)Nc1cccc(F)c1)NO`, the outcome in experiment [1] and in experiment [2] was Active. Besides, the EC50 was 1.9 µM with SK-BR-3; 2.4 µM in the experiment with K562; 1.4 µM in the experiment on HT-29; 0.5 µM in the experiment on U-937; 0.64 µM with Jurkat; 1.25 µM with HL-60.
In the case of `O=C(CCCCCCC(=O)Nc1ccc2c(c1)Cc1ccccc1-2)NO`, the outcome in experiment [1] and in experiment [2] was Active. For the same compound, the EC50 amounted to 4 µM in the experiment with SK-BR-3; 3.5 µM in the experiment on K562; 2.5 µM with HT-29; 0.6 µM with U-937; 0.43 µM with Jurkat; 1.13 µM in the experiment with HL-60.
With `O=C(CCCCCCC(=O)Nc1[nH]c(=O)ncc1F)NO`, the EC50 is 40.5 µM with SK-BR-3; > 100 µM in the experiment on K562; 63 µM in the experiment on HT-29; 26.5 µM in the experiment on U-937; 16 µM with Jurkat; 18 µM in the experiment on HL-60.
As to `O=C(CCCCCCC(=O)Nc1ccc(O)cc1)NO`, the figures for the EC50 in the experiment on SK-BR-3, in the experiment on HT-29 and with U-937 were 11 µM, 15 µM and 6.4 µM, respectively.
The matching figures for `O=C(CCCCCCC(=O)Nc1cccc(C(F)(F)F)c1)NO`: 26 µM, 6.4 µM and 1.2 µM.
The matching figures for `O=C(CCCCCCC(=O)Nc1ccccc1Br)NO`: 17.5 µM, 17 µM and 6.8 µM.
Turning to `O=C(CCCCCCC(=O)Nc1ccc(C(F)(F)F)cc1)NO`, the result in experiment [1] and in experiment [2] was Active. The EC50 in the experiment on SK-BR-3 worked out at 2.2 µM; with K562, 2.1 µM; in the experiment with HT-29 it was 1.4 µM; in the experiment on U-937, 0.45 µM; in the experiment with Jurkat, 0.53 µM; in the experiment on HL-60, 1.54 µM.
With `Nc1ccc(NC(=O)CCCCCCC(=O)NO)cc1`, the EC50 in the experiment with SK-BR-3 was found to be 8.5 µM; in the experiment on HT-29 it was 18 µM; in the experiment on U-937 it was 6.4 µM.
The matching figures for `O=C(CCCCCCC(=O)Nc1cccc2cccnc12)NO`: > 100 µM, > 100 µM and 26 µM.
On to `O=C(CCCCCCC(=O)Nc1ccc2ccccc2c1)NO`, for which the outcome in experiment [1] and in experiment [2] was Active. Further, the EC50 in the experiment on SK-BR-3 is 1.8 µM; in the experiment with K562, 3 µM; in the experiment with HT-29, 0.85 µM; with U-937, 0.35 µM; in the experiment on Jurkat, 0.4 µM; in the experiment on HL-60 it was 1.16 µM.
For `O=C(CCCCCCC(=O)Nc1ccc(Cl)cc1)NO`, the outcome in experiment [1] and in experiment [2] was Active. In addition, the EC50 with SK-BR-3 came out at 2.3 µM; in the experiment on K562, 3.3 µM; with HT-29, 2.1 µM; in the experiment on U-937 it was 0.55 µM; in the experiment on Jurkat, 0.77 µM; in the experiment with HL-60 it was 1.87 µM.
Consider `N#Cc1ccc(NC(=O)CCCCCCC(=O)NO)cc1`, for which the values for the EC50 with SK-BR-3, with HT-29 and in the experiment on U-937 were 8.8 µM, 42 µM and 7 µM, respectively.
On to `CN(C)c1ccc(NC(=O)CCCCCCC(=O)NO)cc1`, for which the outcome in experiment [1] and in experiment [2] was Active. The EC50 with SK-BR-3 worked out at 4.2 µM; with HT-29, 3.15 µM; in the experiment with U-937, 1.7 µM.
For `O=C(CCCCCCC(=O)NO)NO` [SUBEROHYDROXAMIC ACID], the figures for the EC50 in the experiment on SK-BR-3, in the experiment on HT-29 and in the experiment on U-937 were 27 µM, 32 µM and 23 µM, respectively.
For `O=C(CCCCCCC(=O)Nc1ccc([N+](=O)[O-])cc1)NO`, in that order: 58 µM, 76 µM and 22 µM.

What is called EC50 is the concentration at which the effect is half-maximal. A lower EC50 goes with greater potency.
